Measurements from ChEMBL document CHEMBL5365542, “Difluoromethyl-1,3,4-oxadiazoles Are Selective, Mechanism-Based, and Essentially Irreversible Inhibitors of Histone Deacetylase 6” (J Med Chem, 2023).

Legend:
[1] = target: Histone deacetylase 2 (Homo sapiens) (UniProt Q92769); assay: Inhibition of C-terminal 6His-tagged human recombinant HDAC2 (1 to 488 residues) expressed in Sf9 insect cells using Z-Lys(Ac)-AMC as fluorogenic substrate at 10 uM preincubated for 60 mins followed by substrate addition and measured after 90 mins by microplate reader analysis relative to control; conditions: time 150.0 min
Method in brief: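 Human recombinant enzyme was preincubated with 3-fold inhibitor dilutions for 60 min at 25 °C in Tris-HCl pH 8.0 buffer with BSA. ZMAL (75 μM solution) was then added, and the mix was incubated 90 min at 37 °C (max 1% DMSO). Trypsin was added for 30 min at 37 °C, and fluorescence was read at ex 355/em 460. Tested at least twice in duplicate.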

[2] = target: Histone deacetylase 4 (Homo sapiens) (UniProt P56524); assay: Inhibition of N-terminal GST-tagged/C-terminal His-tagged human HDAC4 (627 to 1084 residues) expressed in Sf9 insect cells using Boc-Lys(Tfa)-AMC as fluorogenic substrate at 10 uM preincubated for 60 mins followed by substrate addition and measured after 90 mins by microplate reader analysis relative to control; conditions: time 150.0 min
Method in brief: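 Recombinant human HDAC4 was preincubated with inhibitor for 60 min at 25 °C in Tris-HCl pH 8.0/BSA buffer. Boc-Lys(Tfa)-AMC (42.86 μM solution) was then added for 90 min at 37 °C, followed by trypsin for 30 min at 37 °C. Fluorescence was read at ex 355/em 460. Tested at least twice in duplicate.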

[3] = target: T1, Protein deacetylase HDAC6 (Homo sapiens, UniProt Q9UBN7); assay: Inhibition of N-terminal GST tagged human recombinant HDAC6 (1 to 1215 residues) expressed in Sf9 insect cells using Z-Lys(Ac)-AMC as fluorogenic substrate preincubated for 2 hrs followed by substrate addition and measured after 90 mins by microplate reader analysis
T1 sequence (Q9UBN7 whole entry): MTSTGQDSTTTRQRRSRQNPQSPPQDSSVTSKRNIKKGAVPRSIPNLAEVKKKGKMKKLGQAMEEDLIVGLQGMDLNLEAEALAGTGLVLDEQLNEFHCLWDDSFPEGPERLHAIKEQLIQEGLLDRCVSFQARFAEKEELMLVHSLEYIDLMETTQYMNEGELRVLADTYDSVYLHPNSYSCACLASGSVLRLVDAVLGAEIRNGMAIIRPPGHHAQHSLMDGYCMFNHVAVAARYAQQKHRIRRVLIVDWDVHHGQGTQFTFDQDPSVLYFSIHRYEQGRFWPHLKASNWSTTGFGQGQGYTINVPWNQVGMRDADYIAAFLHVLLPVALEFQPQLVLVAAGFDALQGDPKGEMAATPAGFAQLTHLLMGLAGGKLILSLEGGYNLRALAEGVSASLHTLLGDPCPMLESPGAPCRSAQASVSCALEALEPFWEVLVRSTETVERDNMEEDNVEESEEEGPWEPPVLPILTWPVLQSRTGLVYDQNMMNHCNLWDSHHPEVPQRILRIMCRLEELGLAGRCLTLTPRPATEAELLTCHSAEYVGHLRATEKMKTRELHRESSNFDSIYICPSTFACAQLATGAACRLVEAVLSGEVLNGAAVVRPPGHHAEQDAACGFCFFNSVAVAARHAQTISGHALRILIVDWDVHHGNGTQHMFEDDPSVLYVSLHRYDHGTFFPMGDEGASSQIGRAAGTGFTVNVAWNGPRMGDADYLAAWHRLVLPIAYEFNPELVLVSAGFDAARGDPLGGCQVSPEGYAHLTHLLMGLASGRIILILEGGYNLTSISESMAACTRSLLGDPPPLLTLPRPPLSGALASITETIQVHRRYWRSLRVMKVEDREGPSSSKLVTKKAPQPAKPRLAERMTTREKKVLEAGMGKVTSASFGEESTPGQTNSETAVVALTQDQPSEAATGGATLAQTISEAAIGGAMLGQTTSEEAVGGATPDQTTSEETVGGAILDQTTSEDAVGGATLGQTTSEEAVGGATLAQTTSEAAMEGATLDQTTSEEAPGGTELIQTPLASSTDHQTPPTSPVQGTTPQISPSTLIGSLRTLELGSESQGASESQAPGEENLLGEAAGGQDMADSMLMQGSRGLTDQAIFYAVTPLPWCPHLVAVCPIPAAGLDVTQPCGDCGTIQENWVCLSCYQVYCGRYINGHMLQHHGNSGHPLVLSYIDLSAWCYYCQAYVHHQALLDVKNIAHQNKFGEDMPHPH

Chain of Histone deacetylase 4 (Homo sapiens) (P56524 whole entry, the tested form may be a part): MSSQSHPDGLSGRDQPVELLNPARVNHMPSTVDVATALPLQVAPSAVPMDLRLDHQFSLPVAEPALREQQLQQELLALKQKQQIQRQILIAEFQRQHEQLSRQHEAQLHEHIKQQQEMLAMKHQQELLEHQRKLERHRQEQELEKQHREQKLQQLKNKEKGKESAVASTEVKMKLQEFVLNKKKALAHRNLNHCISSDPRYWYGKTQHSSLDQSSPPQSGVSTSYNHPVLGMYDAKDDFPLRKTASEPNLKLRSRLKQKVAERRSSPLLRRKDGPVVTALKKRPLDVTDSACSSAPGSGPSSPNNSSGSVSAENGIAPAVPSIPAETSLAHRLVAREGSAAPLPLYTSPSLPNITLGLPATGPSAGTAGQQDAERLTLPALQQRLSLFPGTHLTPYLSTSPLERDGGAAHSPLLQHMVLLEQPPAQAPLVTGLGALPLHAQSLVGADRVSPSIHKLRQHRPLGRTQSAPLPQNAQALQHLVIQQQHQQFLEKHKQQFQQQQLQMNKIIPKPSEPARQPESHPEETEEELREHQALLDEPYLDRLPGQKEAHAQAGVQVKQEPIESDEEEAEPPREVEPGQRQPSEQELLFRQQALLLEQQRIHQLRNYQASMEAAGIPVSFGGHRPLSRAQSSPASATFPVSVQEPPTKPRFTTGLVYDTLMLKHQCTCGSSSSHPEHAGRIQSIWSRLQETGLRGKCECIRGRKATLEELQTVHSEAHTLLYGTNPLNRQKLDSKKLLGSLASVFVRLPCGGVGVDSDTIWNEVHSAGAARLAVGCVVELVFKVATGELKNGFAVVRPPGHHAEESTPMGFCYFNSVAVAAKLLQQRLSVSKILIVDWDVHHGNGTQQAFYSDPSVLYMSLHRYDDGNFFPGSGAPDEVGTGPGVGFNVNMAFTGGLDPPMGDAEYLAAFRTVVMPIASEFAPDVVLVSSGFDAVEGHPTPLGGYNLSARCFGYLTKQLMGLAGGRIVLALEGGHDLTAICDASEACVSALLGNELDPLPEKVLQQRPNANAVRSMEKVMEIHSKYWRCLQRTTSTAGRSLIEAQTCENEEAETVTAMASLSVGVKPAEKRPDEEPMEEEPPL
Chain of Histone deacetylase 2 (Homo sapiens) (Q92769 whole entry, the tested form may be a part): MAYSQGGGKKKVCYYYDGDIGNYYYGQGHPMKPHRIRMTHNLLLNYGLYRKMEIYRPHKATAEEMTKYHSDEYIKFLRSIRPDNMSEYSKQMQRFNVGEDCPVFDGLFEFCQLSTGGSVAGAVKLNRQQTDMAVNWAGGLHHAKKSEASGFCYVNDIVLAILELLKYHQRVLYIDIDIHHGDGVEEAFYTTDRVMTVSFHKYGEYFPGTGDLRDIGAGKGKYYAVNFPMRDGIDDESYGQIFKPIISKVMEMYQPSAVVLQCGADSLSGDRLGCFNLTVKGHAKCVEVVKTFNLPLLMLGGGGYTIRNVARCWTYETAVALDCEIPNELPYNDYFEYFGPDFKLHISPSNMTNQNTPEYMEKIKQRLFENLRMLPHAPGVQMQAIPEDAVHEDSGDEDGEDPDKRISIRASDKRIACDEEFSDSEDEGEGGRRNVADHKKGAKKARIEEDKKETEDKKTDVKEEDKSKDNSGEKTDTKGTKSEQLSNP

Structure (SMILES) | inhibition [1] | inhibition [2] | IC50 [3]
FC(F)c1nnc(-c2cnc(NCc3ccccc3)nc2)o1 | < 15% | < 15% | 0.129 µM
FC(F)(F)c1nnc(-c2cnc(NCc3ccccc3)nc2)o1 | < 15% | < 15% | 0.601 µM
